In article PMC4917231 (MedChemComm, 2016):

Legend:
[1] = Tissue distribution study in mice after IP dosing; type: in vivo; conditions: 20 mg/kg IP
Method in brief: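 Non-tumour-bearing mice received a single IP dose of test compound at 20 mg kg⁻¹, given as a 1 mg ml⁻¹ formulation in 10:10:80 DMSO:Tween80:water. Compound residence in tissues was followed after dosing.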

[2] = system: Raji Burkitt B-cell lymphoma; experiment: 96h MTT assay using Raji Burkitt B-cell lymphoma; type: cell-based; conditions: Homo sapiens, Raji cells

CC(C)Cc1nn(C)c(=O)c2c(SCCCO)n(Cc3ccc(C#CCCCOc4ccc(C[C@H](N)C(=O)O)cc4)c4ccccc34)cc12 [Compound 10]
detectability in tissues seven days after IP administration [1]: detectable in all tissues

CC(C)Cc1nn(C)c(=O)c2c(SCCCO)n(Cc3ccc(NCCCCCNC(=O)[C@@H](N)CCC(N)=O)nc3)cc12 [Compound 12]
EC50 [2]: ~0.1 µM
